Data reported in PubChem BioAssay.
The source made the active and inactive calls.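 Rule for the calls, unless noted: active = current rise at least 3 SD above the untreated control mean in each of two repeat wells; inactive = the rest.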

These compounds were tested against Potassium voltage-gated channel subfamily KQT member 2 (Rattus norvegicus) (UniProt O88943) (assay: rat KCNQ2 channel potentiation, selectivity assay for KCNQ1 potentiator project, KCNQ2-CHO-K1 cells (AID 493009;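 active = mean duplicate potentiation above the buffer control mean plus 5 SD of buffer wells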;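 note: assay conditions were tuned for KCNQ1 rather than KCNQ2 modulators; signal is max minus min fluorescence divided by baseline after thallium stimulus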)). Details: FluxOR thallium flux fluorescence, at 10 µM; hits give high values, scaled: buffer 0, activator control 100.
Potassium voltage-gated channel subfamily KQT member 2 (Rattus norvegicus), sequence (O88943 whole entry, looked up): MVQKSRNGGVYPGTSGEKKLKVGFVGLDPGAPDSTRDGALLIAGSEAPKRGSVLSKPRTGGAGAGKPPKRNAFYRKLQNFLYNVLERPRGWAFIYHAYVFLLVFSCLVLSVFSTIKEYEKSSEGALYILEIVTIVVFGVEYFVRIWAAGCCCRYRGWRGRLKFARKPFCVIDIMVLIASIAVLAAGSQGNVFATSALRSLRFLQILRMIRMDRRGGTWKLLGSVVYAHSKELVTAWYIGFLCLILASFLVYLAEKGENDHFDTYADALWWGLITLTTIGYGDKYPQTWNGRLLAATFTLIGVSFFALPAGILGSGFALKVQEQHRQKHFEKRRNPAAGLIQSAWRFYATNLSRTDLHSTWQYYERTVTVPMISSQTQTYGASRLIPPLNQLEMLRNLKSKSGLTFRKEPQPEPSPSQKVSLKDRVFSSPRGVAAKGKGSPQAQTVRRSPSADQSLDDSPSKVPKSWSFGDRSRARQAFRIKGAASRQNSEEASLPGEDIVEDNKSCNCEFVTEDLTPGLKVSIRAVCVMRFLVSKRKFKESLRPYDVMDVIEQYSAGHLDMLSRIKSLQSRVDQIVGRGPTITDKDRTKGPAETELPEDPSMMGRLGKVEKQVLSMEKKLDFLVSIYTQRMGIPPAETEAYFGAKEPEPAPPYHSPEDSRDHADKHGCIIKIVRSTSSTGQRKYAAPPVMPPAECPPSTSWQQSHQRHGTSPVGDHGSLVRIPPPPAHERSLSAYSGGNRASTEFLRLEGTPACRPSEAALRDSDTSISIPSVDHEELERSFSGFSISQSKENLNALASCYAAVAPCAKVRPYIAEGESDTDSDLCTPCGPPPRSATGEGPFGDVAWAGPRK

Row | SMILES | outcome | potentiation
1 | O=c1c2cc(Cl)cc(Cl)c2nc2n1CCC2 | inactive | –
2 | COc1ccc(C(=O)NC(=S)N2CCC(C)CC2)cc1Br | – | 290% (active)
3 | O=C(NC(=S)NCc1ccccc1)c1ccc(Br)o1 | – | 510% (active)
4 | Fc1ccc(/C=N/NC(=S)Nc2ccc(Cl)cc2)cc1F | inactive | –
5 | CC1=NN(C(=O)c2csc(C(C)C)c2)C(O)(C(F)(F)F)C1 (stereo not given) | – | 178% (active)
6 | COC(=O)c1ccsc1NC(=O)CN1CCN(Cc2ccc3c(c2)OCO3)CC1 | inactive | –
7 | O=C(NNC(=O)c1ccc(Cl)c(Cl)c1)c1ccncc1 | inactive | –
8 | O=C(ONC1=NCCCCC1)c1ccc(Cl)cc1 | inactive | –
9 | CCOC(=O)CSc1nc2ccccc2c(=O)n1-c1ccc(C)cn1 | inactive | –
10 | CCCCn1c(=S)[nH]c2ncccc2c1=O | – | 173% (active)
11 | COc1cccc2sc(Nc3nnc(-c4ccc(F)cc4)o3)nc12 | – | 521% (active)
12 | Cc1ccc(O)c(C(=O)CC(=O)c2cccc(F)c2)c1 | – | 159% (active)
13 | C/C(=N\NC(=O)c1cccc(Br)c1)c1ccccn1 | inactive | –
14 | COc1ccc(N2CCN(C(=S)NC(=O)c3cccs3)CC2)c([N+](=O)[O-])c1 | – | 232% (active)
15 | COc1ccccc1NC(=O)Cn1cnc2c(oc3nc4c(cc32)CCCC4)c1=O | inactive | –
16 | Cc1cc(/C=C2\C(=N)N3N=C(C(C)C)SC3=NC2=O)c(C)n1Cc1ccccc1 | inactive | –
17 | CNCc1ccccc1Sc1cccc2ccccc12 | inactive | –
18 | Cc1cc(C(c2cc(C)c(N)c(C)c2)c2ccco2)cc(C)c1N | – | 224% (active)
19 | CCOC(=O)/C(C)=N/NC(=O)c1cccc([N+](=O)[O-])c1 | – | 206% (active)
20 | N#CC1(c2ccc(NC(=O)c3ccccc3F)cc2)CCCC1 | inactive | –

Row | SMILES | outcome | potentiation
21 | COc1ccc(OC)c(NC(=O)C(=O)NNC(=O)C23CC4CC(CC(C4)C2)C3)c1 | – | 463% (active)
22 | S=C(Nc1ccc(Br)cc1)N1CCn2cccc2C1c1cccnc1 (stereo not given) | inactive | –
23 | Oc1c(N=NC(=S)Nc2ccccc2F)c2ccccc2n1Cc1ccccc1 | – | 183% (active)
24 | COc1ccc(/C=C2\SC(=Nc3ccccc3OC)NC2=O)cc1 | inactive | –
25 | CC(CCc1ccccc1)NC(=S)NC(=O)c1ccco1 (stereo not given) | – | 251% (active)
26 | Cn1c(=O)n(CCc2ccccc2)c2ccccc21 | inactive | –
27 | CCN(CC)C(=O)c1[nH]cnc1C(=O)NCC(=O)OC(C)(C)C | inactive | –
28 | CCCCCCCCCCCCN1[C@@H](CC(=O)O)c2cc(F)ccc2S1(=O)=O | – | 190% (active)
29 | OC(C#CCCN1CCCCC1)(c1ccccc1)c1ccccc1 | inactive | –
30 | COc1ccc(OCc2cc(C(=O)N(C)CC3CCCCO3)no2)c(Cl)c1 (stereo not given) | inactive | –
31 | Cc1ccc(S(=O)(=O)NN2C(=O)/C(=C/c3cccs3)SC2=S)cc1 | – | 159% (active)
32 | Cc1cc(-c2csc3nc[nH]c(=S)c23)cc(C)c1C | – | 408% (active)
33 | COc1ccc(/C=N/N=C2/NC(=O)C(c3ccccc3)S2)c(OC)c1 (stereo not given) | inactive | –
34 | Cc1ccc(-n2cccc2/C=C2\C(=N)N3N=C(C(C)C)SC3=NC2=O)cc1 | inactive | –
35 | Cc1nc(SC(C)C(=O)c2c(N)n(C)c(=O)n(C)c2=O)c2c(C)c(C)sc2n1 (stereo not given) | – | 256% (active)
36 | CC(C)c1ccc(C(=O)NC2=NCCS2)cc1 | inactive | –
37 | N#C/C(=C\c1ccc(-c2ccccc2[N+](=O)[O-])o1)C(=O)Nc1nc(-c2cccs2)cs1 | – | 224% (active)
38 | Cc1ccc(F)cc1S(=O)(=O)NCc1ccc(N2CCN(C)CC2)cc1 | inactive | –
39 | CCOc1ccc2nc(N3C(=O)/C(=C/c4ccccc4)NC3=S)sc2c1 | – | 700% (active)
40 | O=C(NC(=S)Nc1cccnc1)c1cc2ccccc2o1 | – | 182% (active)

Each compound was assayed against Potassium voltage-gated channel subfamily KQT member 1 (Homo sapiens) (UniProt P51787) (assay: KCNQ1 channel current potentiators, confirmation, orthogonal assay for KCNQ1 potentiator project, IonWorks patch clamp, KCNQ1-CHO cells (AID 493184;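 for current potentiation: percent change of the same well's current before compound addition so 0% = no change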)). Details: automated patch clamp current, at 10 µM; hits give high values.
Procedure, shortened: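 Read-out: Percent current increase versus pre-compound level | Assay system: CHO cells carrying KCNQ1 | Measured by: Automated perforated-patch electrophysiology | Medium: External bath solution at pH 7.4 | Dosing: One dose, 10 µM final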

Potassium voltage-gated channel subfamily KQT member 1 (Homo sapiens), sequence (P51787 whole entry, looked up): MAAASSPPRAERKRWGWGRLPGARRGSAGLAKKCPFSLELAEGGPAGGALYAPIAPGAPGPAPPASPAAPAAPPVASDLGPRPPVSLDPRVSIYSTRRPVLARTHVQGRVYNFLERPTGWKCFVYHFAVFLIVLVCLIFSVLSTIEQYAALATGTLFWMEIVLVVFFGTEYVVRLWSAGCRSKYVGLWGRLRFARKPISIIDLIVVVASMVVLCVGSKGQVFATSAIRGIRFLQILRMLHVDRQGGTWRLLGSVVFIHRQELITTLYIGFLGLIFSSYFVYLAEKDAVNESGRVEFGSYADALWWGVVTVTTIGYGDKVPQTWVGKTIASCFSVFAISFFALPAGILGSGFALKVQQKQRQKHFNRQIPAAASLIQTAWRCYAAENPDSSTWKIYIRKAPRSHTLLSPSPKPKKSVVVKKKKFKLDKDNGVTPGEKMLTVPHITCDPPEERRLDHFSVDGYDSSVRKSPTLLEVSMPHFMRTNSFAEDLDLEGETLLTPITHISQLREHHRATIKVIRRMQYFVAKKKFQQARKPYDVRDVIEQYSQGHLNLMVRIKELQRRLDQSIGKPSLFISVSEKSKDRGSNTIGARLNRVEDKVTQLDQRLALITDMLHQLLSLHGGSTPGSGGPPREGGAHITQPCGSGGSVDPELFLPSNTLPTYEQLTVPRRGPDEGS

Row | SMILES | outcome | current potentiation
41 | O=c1c2cc(Cl)cc(Cl)c2nc2n1CCC2 | inactive | –
42 | COc1ccc(C(=O)NC(=S)N2CCC(C)CC2)cc1Br | inactive | –
43 | O=C(NC(=S)NCc1ccccc1)c1ccc(Br)o1 | inactive | –
44 | Fc1ccc(/C=N/NC(=S)Nc2ccc(Cl)cc2)cc1F | inactive | –
45 | CC1=NN(C(=O)c2csc(C(C)C)c2)C(O)(C(F)(F)F)C1 (stereo not given) | inactive | –
46 | COC(=O)c1ccsc1NC(=O)CN1CCN(Cc2ccc3c(c2)OCO3)CC1 | inactive | –
47 | O=C(NNC(=O)c1ccc(Cl)c(Cl)c1)c1ccncc1 | inactive | –
48 | O=C(ONC1=NCCCCC1)c1ccc(Cl)cc1 | inactive | –
49 | CCOC(=O)CSc1nc2ccccc2c(=O)n1-c1ccc(C)cn1 | inactive | –
50 | CCCCn1c(=S)[nH]c2ncccc2c1=O | inactive | –
51 | COc1cccc2sc(Nc3nnc(-c4ccc(F)cc4)o3)nc12 | inactive | –
52 | Cc1ccc(O)c(C(=O)CC(=O)c2cccc(F)c2)c1 | inactive | –
53 | C/C(=N\NC(=O)c1cccc(Br)c1)c1ccccn1 | inactive | –
54 | COc1ccc(N2CCN(C(=S)NC(=O)c3cccs3)CC2)c([N+](=O)[O-])c1 | inactive | –
55 | COc1ccccc1NC(=O)Cn1cnc2c(oc3nc4c(cc32)CCCC4)c1=O | inactive | –
56 | Cc1cc(/C=C2\C(=N)N3N=C(C(C)C)SC3=NC2=O)c(C)n1Cc1ccccc1 | inactive | –
57 | CNCc1ccccc1Sc1cccc2ccccc12 | inactive | –
58 | Cc1cc(C(c2cc(C)c(N)c(C)c2)c2ccco2)cc(C)c1N | inactive | –
59 | CCOC(=O)/C(C)=N/NC(=O)c1cccc([N+](=O)[O-])c1 | inactive | –
60 | N#CC1(c2ccc(NC(=O)c3ccccc3F)cc2)CCCC1 | inactive | –

Row | SMILES | outcome | current potentiation
61 | COc1ccc(OC)c(NC(=O)C(=O)NNC(=O)C23CC4CC(CC(C4)C2)C3)c1 | inactive | –
62 | S=C(Nc1ccc(Br)cc1)N1CCn2cccc2C1c1cccnc1 (stereo not given) | inactive | –
63 | Oc1c(N=NC(=S)Nc2ccccc2F)c2ccccc2n1Cc1ccccc1 | inactive | –
64 | COc1ccc(/C=C2\SC(=Nc3ccccc3OC)NC2=O)cc1 | inactive | –
65 | CC(CCc1ccccc1)NC(=S)NC(=O)c1ccco1 (stereo not given) | inactive | –
66 | Cn1c(=O)n(CCc2ccccc2)c2ccccc21 | inactive | –
67 | CCN(CC)C(=O)c1[nH]cnc1C(=O)NCC(=O)OC(C)(C)C | inactive | –
68 | CCCCCCCCCCCCN1[C@@H](CC(=O)O)c2cc(F)ccc2S1(=O)=O | inactive | –
69 | OC(C#CCCN1CCCCC1)(c1ccccc1)c1ccccc1 | inactive | –
70 | COc1ccc(OCc2cc(C(=O)N(C)CC3CCCCO3)no2)c(Cl)c1 (stereo not given) | inactive | –
71 | Cc1ccc(S(=O)(=O)NN2C(=O)/C(=C/c3cccs3)SC2=S)cc1 | inactive | –
72 | Cc1cc(-c2csc3nc[nH]c(=S)c23)cc(C)c1C | inactive | –
73 | COc1ccc(/C=N/N=C2/NC(=O)C(c3ccccc3)S2)c(OC)c1 (stereo not given) | inactive | –
74 | Cc1ccc(-n2cccc2/C=C2\C(=N)N3N=C(C(C)C)SC3=NC2=O)cc1 | – | 36% (active)
75 | Cc1nc(SC(C)C(=O)c2c(N)n(C)c(=O)n(C)c2=O)c2c(C)c(C)sc2n1 (stereo not given) | inactive | –
76 | CC(C)c1ccc(C(=O)NC2=NCCS2)cc1 | inactive | –
77 | N#C/C(=C\c1ccc(-c2ccccc2[N+](=O)[O-])o1)C(=O)Nc1nc(-c2cccs2)cs1 | inactive | –
78 | Cc1ccc(F)cc1S(=O)(=O)NCc1ccc(N2CCN(C)CC2)cc1 | inactive | –
79 | CCOc1ccc2nc(N3C(=O)/C(=C/c4ccccc4)NC3=S)sc2c1 | inactive | –
80 | O=C(NC(=S)Nc1cccnc1)c1cc2ccccc2o1 | inactive | –
